Laboratory results reported in the M2OR odorant receptor database.

Assays:
Conditions in all cases: stereoisomer not certain
OR10G2 (Homo sapiens) = biological target: T1, OR10G2 (Homo sapiens) (UniProt Q8NGC3)
T1 sequence (whole entry): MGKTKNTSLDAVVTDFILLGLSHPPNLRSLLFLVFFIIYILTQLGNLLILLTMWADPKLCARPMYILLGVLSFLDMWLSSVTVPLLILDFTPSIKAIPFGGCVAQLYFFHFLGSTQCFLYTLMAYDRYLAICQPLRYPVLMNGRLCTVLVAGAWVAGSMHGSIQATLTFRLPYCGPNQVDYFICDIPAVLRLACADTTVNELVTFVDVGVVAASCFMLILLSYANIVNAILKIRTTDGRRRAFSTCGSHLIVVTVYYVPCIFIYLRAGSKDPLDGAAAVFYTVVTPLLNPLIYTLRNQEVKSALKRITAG
Procedure, shortened: (§1)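 Each entry records the cell line, G-protein, co-transfected protein and tags used. Methods varied with the source, often transient luciferase assays in mammalian cell lines. A receptor–molecule pair is called responsive (active) if the original authors judged its signal statistically different from baseline and non-responsive (inactive) otherwise.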

OR10G3 (Homo sapiens) = biological target: T2, OR10G3 (Homo sapiens) (UniProt Q8NGC4)
T2 sequence (whole entry): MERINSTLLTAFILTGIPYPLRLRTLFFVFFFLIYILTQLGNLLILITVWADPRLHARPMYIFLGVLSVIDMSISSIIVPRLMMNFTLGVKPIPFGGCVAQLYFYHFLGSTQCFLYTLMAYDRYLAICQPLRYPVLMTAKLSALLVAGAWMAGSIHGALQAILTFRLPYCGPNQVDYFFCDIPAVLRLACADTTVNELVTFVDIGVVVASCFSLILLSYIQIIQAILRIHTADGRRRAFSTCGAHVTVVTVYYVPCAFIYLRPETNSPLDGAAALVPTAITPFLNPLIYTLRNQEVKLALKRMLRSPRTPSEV
Procedure, shortened: as §1

OR10G4 (Homo sapiens) = biological target: T3, OR10G4 (Homo sapiens) (UniProt Q8NGN3)
T3 sequence (whole entry): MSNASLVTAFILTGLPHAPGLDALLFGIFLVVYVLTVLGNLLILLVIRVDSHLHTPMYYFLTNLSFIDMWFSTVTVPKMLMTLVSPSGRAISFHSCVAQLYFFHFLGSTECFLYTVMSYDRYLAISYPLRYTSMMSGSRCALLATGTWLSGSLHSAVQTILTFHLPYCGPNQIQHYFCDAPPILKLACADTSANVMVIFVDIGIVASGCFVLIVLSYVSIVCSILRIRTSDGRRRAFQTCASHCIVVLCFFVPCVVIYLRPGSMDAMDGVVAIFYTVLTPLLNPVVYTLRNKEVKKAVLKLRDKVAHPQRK
Procedure, shortened: as §1

OR10G6 (Homo sapiens) = biological target: T4, OR10G6 (Homo sapiens) (UniProt Q8NH81)
T4 sequence (whole entry): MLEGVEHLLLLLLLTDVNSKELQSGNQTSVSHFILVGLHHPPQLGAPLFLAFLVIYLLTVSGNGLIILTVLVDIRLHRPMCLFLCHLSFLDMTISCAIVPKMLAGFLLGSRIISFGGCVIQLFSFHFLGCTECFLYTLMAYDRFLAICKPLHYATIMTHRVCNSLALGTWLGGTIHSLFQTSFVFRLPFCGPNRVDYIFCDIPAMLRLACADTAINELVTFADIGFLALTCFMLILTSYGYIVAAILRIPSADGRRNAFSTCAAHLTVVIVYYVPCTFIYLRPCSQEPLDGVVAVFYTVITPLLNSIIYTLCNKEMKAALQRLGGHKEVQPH
Procedure, shortened: as §1

OR10G7 (Homo sapiens) = biological target: T5, OR10G7 (Homo sapiens) (UniProt Q8NGN6)
T5 sequence (whole entry): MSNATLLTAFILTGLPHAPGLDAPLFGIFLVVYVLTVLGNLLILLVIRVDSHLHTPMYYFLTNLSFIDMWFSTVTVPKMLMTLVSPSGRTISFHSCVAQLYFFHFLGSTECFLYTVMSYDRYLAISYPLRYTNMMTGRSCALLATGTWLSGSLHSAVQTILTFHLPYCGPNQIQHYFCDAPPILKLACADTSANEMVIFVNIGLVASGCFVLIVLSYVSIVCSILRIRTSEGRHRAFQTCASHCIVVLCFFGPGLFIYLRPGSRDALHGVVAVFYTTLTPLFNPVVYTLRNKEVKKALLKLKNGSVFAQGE
Procedure, shortened: as §1

OR10G8 (Homo sapiens) = biological target: T6, OR10G8 (Homo sapiens) (UniProt Q8NGN5)
T6 sequence (whole entry): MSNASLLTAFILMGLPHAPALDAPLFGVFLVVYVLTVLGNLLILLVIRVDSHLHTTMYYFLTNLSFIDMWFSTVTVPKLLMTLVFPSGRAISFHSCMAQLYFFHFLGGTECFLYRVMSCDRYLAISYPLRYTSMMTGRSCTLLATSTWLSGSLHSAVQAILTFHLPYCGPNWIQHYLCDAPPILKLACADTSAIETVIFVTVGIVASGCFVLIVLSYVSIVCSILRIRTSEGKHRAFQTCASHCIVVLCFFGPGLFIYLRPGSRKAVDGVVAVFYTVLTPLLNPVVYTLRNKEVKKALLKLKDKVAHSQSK
Procedure, shortened: as §1

OR10G9 (Homo sapiens) = biological target: T7, OR10G9 (Homo sapiens) (UniProt Q8NGN4)
T7 sequence (whole entry): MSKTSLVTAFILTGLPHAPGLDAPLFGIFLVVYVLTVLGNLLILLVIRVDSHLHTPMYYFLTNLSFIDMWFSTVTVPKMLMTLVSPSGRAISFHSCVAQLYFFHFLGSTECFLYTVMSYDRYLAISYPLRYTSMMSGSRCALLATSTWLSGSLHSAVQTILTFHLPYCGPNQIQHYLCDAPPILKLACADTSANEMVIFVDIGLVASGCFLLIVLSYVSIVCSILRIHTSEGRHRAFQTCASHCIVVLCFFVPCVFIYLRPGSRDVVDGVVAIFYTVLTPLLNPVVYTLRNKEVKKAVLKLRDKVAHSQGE
Procedure, shortened: as §1

OR10H1 (Homo sapiens) = biological target: T8, OR10H1 (Homo sapiens) (UniProt Q9Y4A9)
T8 sequence (whole entry): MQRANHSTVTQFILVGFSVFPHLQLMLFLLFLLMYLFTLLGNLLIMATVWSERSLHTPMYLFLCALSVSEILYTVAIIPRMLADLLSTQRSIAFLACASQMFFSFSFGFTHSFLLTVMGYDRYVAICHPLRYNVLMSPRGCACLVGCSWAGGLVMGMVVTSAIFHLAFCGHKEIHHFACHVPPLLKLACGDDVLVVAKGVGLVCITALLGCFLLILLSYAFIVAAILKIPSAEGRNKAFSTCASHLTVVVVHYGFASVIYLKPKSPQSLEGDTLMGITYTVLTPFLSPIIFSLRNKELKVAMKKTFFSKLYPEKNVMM
Procedure, shortened: as §1

OR10H2 (Homo sapiens) = biological target: T9, OR10H2 (Homo sapiens) (UniProt O60403)
T9 sequence (whole entry): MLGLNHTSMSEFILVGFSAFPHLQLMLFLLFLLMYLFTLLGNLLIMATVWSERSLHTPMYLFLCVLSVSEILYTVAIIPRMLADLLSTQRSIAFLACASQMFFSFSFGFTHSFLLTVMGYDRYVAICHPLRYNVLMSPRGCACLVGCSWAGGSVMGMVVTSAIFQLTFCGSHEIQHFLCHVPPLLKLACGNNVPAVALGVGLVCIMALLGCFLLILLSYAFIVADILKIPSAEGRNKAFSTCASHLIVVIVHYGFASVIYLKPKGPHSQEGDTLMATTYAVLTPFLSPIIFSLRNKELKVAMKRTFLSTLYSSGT
Procedure, shortened: as §1

Measured: odorant receptor agonist call

CCC(S)C(C)CO (centres undefined)
inactive: all assays above
